From ChEMBL document CHEMBL1124684, “Studies on prodrugs. 10. Possible mechanism of N-dealkylation of N-masked norfloxacins having several active methylene groups” (J Med Chem, 1989) come the findings set out here.

For series [1], the system named is Mus musculus. The experiment in a line: Serum concentration of the liberated Norfloxacin after oral administration (100 mg/kg) in mice after 0.5 hr; ND is not detected. The series is classed as functional, organism-based. The method, boiled down:
(§1)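 Mice dosed orally at 100 mg/kg, suspended in 0.5% sodium carboxymethylcellulose. Animals killed by bleeding at 0.5, 1.0, 2.0 and 4.0 h; blood centrifuged, serum adjusted. NFLX in serum quantified by HPLC with UV detection at 280 nm. Stability of the masked compounds at pH 7.4 and 37 °C was checked beforehand by HPLC.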

The subject of series [2] is Mus musculus. The experiment in a line: Serum concentration of the liberated Norfloxacin after oral administration (100 mg/kg) in mice after 2.0h; ND is not detected. It is filed as functional, organism-based. Put shortly: as §1
The test system of series [3] is Mus musculus. The experiment in a line: Serum concentration of the liberated Norfloxacin after oral administration (100 mg/kg) in mice after 4.0h; ND is not detected. It is filed as functional, organism-based. Put shortly: as §1
Series [4] concerns Mus musculus. The experiment in a line: Serum concentration of the liberated Norfloxacin after oral administration (100 mg/kg) in mice after 1.0h; ND is not detected. The series is classed as functional, organism-based. The method, boiled down: as §1
Series [5] in a line: (§2) Compound was evaluated for Area under curve in mice. The conditions noted are these: mouse, in vivo. The series is classed as ADME, organism-based. More on the design: concentration or dose not given beside the values.
Series [6] is filed under the species Mus musculus. The description is as §2. The series is classed as ADME, organism-based. The note with it: in vivo. More on the design: concentration or dose not given beside the values.
Series [7] concerns Mus musculus. The experiment in a line: Serum concentration of the liberated Norfloxacin after oral administration 100 mg/kg in mice after the 1.0 h. More on the design: dose 100 mg/kg. It is filed as functional, organism-based. Put shortly:
as §1

For series [8], the system named is Mus musculus. The experiment in a line: Serum concentration of the liberated Norfloxacin after oral administration 100 mg/kg in mice after the 2.0 h. It is filed as functional, organism-based. Also noted: dose 100 mg/kg. The method, boiled down:
as §1

The test system of series [9] is Mus musculus. The experiment in a line: Serum concentration of the liberated Norfloxacin after oral administration 100 mg/kg in mice after the 4.0 h. It is filed as functional, organism-based. Also noted: dose 100 mg/kg. Put shortly:
as §1

In series [10] the test system is Mus musculus. The experiment in a line: (§3) Serum concentration of the liberated Norfloxacin after oral administration (100 mg/kg) in mice after 0.5 hr. The series is classed as functional, organism-based. Put shortly: as §1
Series [11] relates to Mus musculus. Description: Serum concentration of the liberated Norfloxacin after oral administration (100 mg/kg) in mice after 1.0 hr. It is filed as functional, organism-based. The method, boiled down: as §1
Series [12] relates to Mus musculus. Description: Serum concentration of the liberated Norfloxacin after oral administration (100 mg/kg) in mice after 2.0 hr. The series is classed as functional, organism-based. The method, boiled down: as §1
For series [13], the system named is Mus musculus. The experiment in a line: Serum concentration of the liberated Norfloxacin after oral administration (100 mg/kg) in mice after 4.0h. It is filed as functional, organism-based. Put shortly:
as §1

Series [14] has as its system Mus musculus. Description: Serum concentration of the liberated Norfloxacin after oral administration 100 mg/kg in mice after the 0.5 h. It is filed as functional, organism-based. More on the design: dose 100 mg/kg. Put shortly: as §1
For series [15], the system named is Mus musculus. Described as §3. The series is classed as functional, organism-based. The method, boiled down: as §1
The source holds these as a separate data set.

As for `CCn1cc(C(=O)O)c(=O)c2cc(F)c(N3CCN(CC(C)O)CC3)cc21` (stereo not drawn), the Serum concentration result in series [1], in series [2], in series [3] and in [4] was “Not detected” each time.
On to `CCn1cc(C(=O)O)c(=O)c2cc(F)c(N3CCN(C(C)(C)C(C)=O)CC3)cc21`, for which the Serum concentration entry in series [1], in series [2], in series [3] and in series [4] was “Not detected” in each case.
Turning to `CCOC(=O)CN1CCN(c2cc3c(cc2F)c(=O)c(C(=O)O)cn3CC)CC1`, the AUC in series [5] and in series [6] was 3900 ng·h/mL throughout. For the same molecule, the Serum concentration in [7] is 1.37 µg/mL; in series [8], 0.38 µg/mL; in series [9] it was 0.42 µg/mL; in [10], 3.77 µg/mL; in series [11] it was 1.37 µg/mL; in [12] it was 0.38 µg/mL. Moreover, the Serum concentration in [13] stood at 0.42 µg/mL; in series [14], 3.77 µg/mL.
Take `CCn1cc(C(=O)O)c(=O)c2cc(F)c(N3CCN(C(C)C(C)=O)CC3)cc21` (stereo not drawn): the AUC in series [5] and in series [6] was 5710 ng·h/mL in each case. Besides, the Serum concentration in [7] came out at 1.68 µg/mL; in [8], 1.67 µg/mL; in series [9], 0.63 µg/mL; in series [10], 2.63 µg/mL; in [11] it was 1.68 µg/mL; in series [12] it was 1.67 µg/mL. Moreover, the results for the Serum concentration in [13] and in series [14] were 0.63 µg/mL and 2.63 µg/mL, respectively.
`CCn1cc(C(=O)O)c(=O)c2cc(F)c(N3CCN(CC#N)CC3)cc21`: the area under the curve (AUC) in [5] and in series [6] was 3060 ng·h/mL in each case. In addition, the Serum concentration in series [7] was found to be 0.75 µg/mL; in series [8], 1.15 µg/mL; in series [9], 0.63 µg/mL; in series [10], 0.29 µg/mL; in series [11] it was 0.75 µg/mL; in series [12] it was 1.15 µg/mL. Further, the Serum concentration in series [13] was found to be 0.63 µg/mL; in series [14], 0.29 µg/mL.
Consider `CCn1cc(C(=O)O)c(=O)c2cc(F)c(N3CCN(CC(C)=O)CC3)cc21`, for which the AUC (as a rule, the area under the concentration-time curve, a measure of exposure) in series [5] turned out to be 22000 ng·h/mL; in series [6], 22010 ng·h/mL. Moreover, the Serum concentration is 6.33 µg/mL in [15]; 5.74 µg/mL in series [7]; 3.96 µg/mL in series [8]; 2.62 µg/mL in [9]; 6.33 µg/mL in [10]; 5.74 µg/mL in series [11]. For the same molecule, the Serum concentration in [12] came to 3.96 µg/mL; in series [13] it was 2.62 µg/mL.
As to `CCn1cc(C(=O)O)c(=O)c2cc(F)c(N3CCNCC3)cc21` [NORFLOXACIN], the AUC in series [5] and in [6] was 6490 ng·h/mL in each case. Further, the Serum concentration is 2.02 µg/mL in series [7]; 1.12 µg/mL in series [8]; 0.56 µg/mL in series [9]; 3.47 µg/mL in [10]; 2.02 µg/mL in [11]; 1.12 µg/mL in series [12]. For the same molecule, the Serum concentration in series [13] is 0.56 µg/mL; in series [14], 3.47 µg/mL.
